The source of these data is ChEMBL document CHEMBL4610058, “Mariannamides A and B, new cyclic octapeptides isolated from Mariannaea elegans NBRC102301” (2020).

Assay [1] deals with C2C12. The experiment in a line: Upregulation of SIRT1 mRNA expression in mouse C2C12 cells at 50 uM measured after 24 hrs by qRT-PCR analysis. Format: functional, cell-based. In short, it runs like this: (§1)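 C2C12 seeded at 2×10^5 cells/well, grown to 90% confluence, then differentiated 2 days in DMEM with 2% horse serum. Treated 24 h with compound (10–50 µM), DMSO, or resveratrol 50 µM (positive control). SIRT1 mRNA measured by qRT-PCR (40 cycles, 95/60 °C), GAPDH reference, ΔΔCt vs DMSO. Triplicate; mean ± S.E.M.; one-way ANOVA with Tukey.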

Assay [2] relates to C2C12. Description: Upregulation of SIRT1 mRNA expression in mouse C2C12 cells at 50 uM measured after 24 hrs by qRT-PCR analysis relative to control. The class given is functional. In short, it runs like this: as §1
Background: Real-time PCR tracks product formation cycle by cycle.

The next assay has as its system Cryptococcus neoformans. The experiment in a line: Antimicrobial activity against Cryptococcus neoformans IFM 40215 assessed as diameter of inhibition zone measured after 24 hrs by disc diffusion assay. The class given is functional. In short, it runs like this: (§2)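 Yeasts pre-cultured on YPD agar at 37 °C for 24 h, suspended in Mueller Hinton broth and adjusted to 0.5 McFarland. 6 mm discs carrying 2 µg compound (20 µL) laid on Mueller Hinton agar spread with the fungal suspension, then incubated 37 °C for 24 h. Zone diameter read including the disc. 5% DMSO discs as negative control. Triplicate.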
A general note: In agar diffusion tests the substance spreads into inoculated agar from a disc or well.

The next assay has as its system Escherichia coli. The experiment in a line: Antimicrobial activity against Escherichia coli U541 assessed as diameter of inhibition zone measured after 24 hrs by disc diffusion assay. The class given is functional. In short, it runs like this: (§3)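 Bacteria grown in Mueller Hinton broth at 37 °C for 24 h and adjusted to 0.5 McFarland. 6 mm paper discs loaded with 2 µg compound (20 µL) placed on Mueller Hinton agar spread with the suspension, then incubated 37 °C for 24 h. Inhibition-zone diameter measured including the disc. Blank 5% DMSO discs as negative control. Triplicate.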

A further assay deals with Candida albicans. Description: Antimicrobial activity against Candida albicans IFM 40213 measured after 24 hrs by disc diffusion method. Format: functional, organism-based. The essentials: as §2
The next assay relates to Staphylococcus aureus. Description: Antimicrobial activity against methicillin-resistant Staphylococcus aureus N315 measured after 24 hrs by disc diffusion method. The class given is functional, organism-based. The essentials:
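Disc diffusion on Müller Hinton agar. MRSA N315 grown in Müller Hinton broth at 37 °C for 24 h, then adjusted to McFarland 0.5. Sterile 6 mm paper discs loaded with 20 µL (2 µg) of compound. Incubation at 37 °C for 24 h. Read-out is inhibition zone diameter including the disc. Negative control was discs with 5% DMSO. Triplicate; mean ± S.E.M.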

The subject of assay [3] is Meyerozyma guilliermondii. Description: Antimicrobial activity against Candida guilliermondii TIMM 0260 measured after 24 hrs by disc diffusion method. Format: functional, organism-based. The essentials:
as §2

The subject of a further assay is Enterococcus faecalis. The experiment in a line: Antimicrobial activity against Enterococcus faecalis JCM7783 measured after 24 hrs by disc diffusion method. Format: functional, organism-based. The essentials:
as §3

Another assay concerns Bacillus subtilis. The experiment in a line: Antimicrobial activity against Bacillus subtilis HA101 measured after 24 hrs by disc diffusion method. The class given is functional, organism-based. In short, it runs like this: as §3
For a further assay, the system named is [Candida] auris. The experiment in a line: Antimicrobial activity against Candida auris JCM 15448 measured after 24 hrs by disc diffusion method. Format: functional, organism-based. The settings on record: Candidozyma auris. In short, it runs like this: as §2
The next assay concerns Candida parapsilosis. Description: Antimicrobial activity against Candida parapsilosis IFM 40218 measured after 24 hrs by disc diffusion method. The class given is functional, organism-based. In short, it runs like this: as §2
The test system of another assay is Nakaseomyces glabratus. The experiment in a line: Antimicrobial activity against Candida glabrata IFM 40217 measured after 24 hrs by disc diffusion method. The class given is functional, organism-based. In short, it runs like this:
as §2

Activity calls are given as the source filed them. The calls are words filed in the database; no cut-off is given here. Where a SMILES comes first, the peptide text is derived from it.

Regarding `Oc1ccc(/C=C/c2cc(O)cc(O)c2)cc1`, the outcome in the assay with C2C12 [1] was Active.
With `CC[C@H](C)[C@@H]1NC(=O)[C@H](C(C)C)NC(=O)[C@@H]2CCCN2C(=O)[C@H]([C@@H](C)CC)NC(=O)[C@H](CC(C)C)NC(=O)[C@@H]2CCCN2C(=O)[C@@H]2CCCN2C(=O)[C@H](CC(C)C)NC1=O` (cyclo(ILPPLIPV)), the “fold change (FC)” value in the assay on C2C12 [2] is 1.5. For the same molecule, the figures for the “diameter of the inhibition zone (DIZ)” value in the assay on Cryptococcus neoformans and with Escherichia coli were 7.7 mm and 9.4 mm, respectively.
As to `CC[C@H](C)[C@@H]1NC(=O)[C@H](CC(C)C)NC(=O)[C@@H]2CCCN2C(=O)[C@@H]2CCCN2C(=O)[C@H](CC(C)C)NC(=O)[C@H](C(C)C)NC(=O)[C@H](C(C)C)NC(=O)[C@@H]2CCCN2C1=O` (cyclo(IPVVLPPL)), the outcome (in the assay on Cryptococcus neoformans; with Candida albicans; in the assay on Staphylococcus aureus; in [3]; in the assay on Enterococcus faecalis; with Escherichia coli) was inactive. Further, the result (with Bacillus subtilis; in assay [Candida] auris; in the assay on Candida parapsilosis; with Nakaseomyces glabratus) was inactive.
